Apaf-1 inh = inhibitors of human Apaf-1 apoptosome; 0.71% of 330,000 active; AID 489030; inhibition, % at 20 µM; O14727; reconstituted apoptosome caspase-3 activity, DEVD-Rh110 fluorescence; active means inhibition of at least 40% at 20 µM;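 further: plate controls were DMSO wells for no effect and DEVD-CHO caspase inhibitor wells for full effect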
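detection = Rh110 fluorescence intensity | test system = biochemical Apaf-1 apoptosome reconstitution | also added = cytochrome c and DEVD-Rh110 substrate | schedule = 30 min plus 50 min, RT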
Fh CTSL1 inh = counter-screen for PFM18AAP inhibitors: inhibitors of F. hepatica cathepsin L1; recombinant F. hepatica cathepsin L1, Z-Leu-Arg-MCA fluorescence; inhibition, % at 5.96 µM; 0.49% of 300,000 active;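 active means inhibition above the mean of all tested compounds plus 3 SD, set per screening campaign, cut at about 17% in these data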;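 further: 0% = plate median of test compound wells and 100% = 1 µM Z-Phe-Ala-diazomethylketone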
PP5 primary = PP5 (human) phosphatase inhibition | P53041 | purified PP5c, OMFP substrate fluorescence | 0.18% of 320,000 active | inhibition, % at 6.7 µM;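 active means inhibition above the campaign's mean inhibition across all tested compounds plus 3 SD, cut at about 9.5% in these data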;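 further: 0% = DMSO only and 100% = 100 µM cantharidin control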
GSTO1 inh = GSTO1 inhibition, counter-screen for RBBP9 inhibitors. recombinant GSTO1, activity-based probe fluorescence polarization. 1.1% of 300,000 active. inhibition, % at 5.96 µM;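 active means inhibition above the campaign mean inhibition plus 3 SD, cut at about 35% in these data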;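 further: 0% = GSTO1-1 with DMSO and 100% = wells lacking GSTO1-1 enzyme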
Target sequence (P78417 whole entry, looked up): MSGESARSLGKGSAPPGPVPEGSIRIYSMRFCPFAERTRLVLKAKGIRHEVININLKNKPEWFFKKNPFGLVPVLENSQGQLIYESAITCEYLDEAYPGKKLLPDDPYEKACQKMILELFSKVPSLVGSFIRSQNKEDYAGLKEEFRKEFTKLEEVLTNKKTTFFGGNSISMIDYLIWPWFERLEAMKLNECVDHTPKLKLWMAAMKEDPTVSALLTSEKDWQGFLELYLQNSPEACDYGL
UCH37 inh = inhibitors of human deubiquitinating enzyme UCH37; Q9Y5K5; purified proteasome/UCH37, Ub-AMC cleavage fluorescence; inhibition, % (test concentration not listed); 0.33% of 330,000 active;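 active means mean inhibition over replicate wells above about 20%, limit read from the data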;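 further: 0% = compound-free wells with enzyme and 100% = wells lacking proteasome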
Target sequence (Q9Y5K5 whole entry, looked up): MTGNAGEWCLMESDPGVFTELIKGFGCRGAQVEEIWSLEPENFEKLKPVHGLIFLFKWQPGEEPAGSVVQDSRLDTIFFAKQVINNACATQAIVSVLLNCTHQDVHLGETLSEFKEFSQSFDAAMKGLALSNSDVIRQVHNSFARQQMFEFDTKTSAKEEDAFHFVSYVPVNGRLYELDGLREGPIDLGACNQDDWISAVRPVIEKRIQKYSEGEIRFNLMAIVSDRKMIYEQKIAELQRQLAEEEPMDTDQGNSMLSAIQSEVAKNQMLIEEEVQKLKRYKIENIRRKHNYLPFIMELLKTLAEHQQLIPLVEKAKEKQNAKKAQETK
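System: Proteasome-associated human UCH37 deubiquitinase; Input: 0.15 nM proteasome in added enzyme buffer; Also added: Ub-AMC substrate from 1 µM stock; Incubation: 30 min compound-proteasome preincubation then 25 min substrate reaction, room temperature; Detection: fluorescence, ex 355 nm, em 460 nm; Read-out: % inhibition of Ub-AMC cleavage fluorescence; Benchmarks: no-proteasome and no-compound wells.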
PAD4 inh = PAD4 (human) enzyme inhibition. recombinant PAD4, RCA probe fluorescence polarization. inhibition, % at 6.36 µM. Q9UM07. 0.41% of 330,000 active;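 active means percent inhibition above a cutoff equal to the mean of all tested compounds plus 3 SD, cut at about 15% in these data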;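 further: 0% = PAD4 with RCA probe and DMSO and 100% = probe without PAD4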
* hit, by the source's call; x = no result given. Most compounds without a hit are left out; they make up all but 2% or so of the library.

SMILES	Apaf-1 inh	Fh CTSL1 inh	PP5 primary	GSTO1 inh	UCH37 inh	PAD4 inh
COc1ccccc1-c1noc(-c2cc(OC)c(OC)c(OC)c2)n1	14.2	2.2	0.6	-6.7	1.7	-3.6
COc1cc(C=NNC(=O)C[n+]2ccccc2)cc(OC)c1OC(C)=O	x	x	x	x	-0.2	x
O=[N+]([O-])c1ccccc1NC(=S)N/N=C/c1ccc(O)c(O)c1	-9.0	3.8	1.9	50.1*	x	1.3
O=C(/C=C/Nc1ccc([N+](=O)[O-])cc1)c1ccc(Br)cc1	11.1	17.5*	3.4	6.9	x	-5.0
Cc1cccc(NCC(=O)NN=Cc2ccc(Br)cc2)c1	x	x	x	x	3.6	x
CCn1c(/C=C/N(C)c2ccccc2)[n+](CC)c2ccc(Cl)cc21	-1.5	0.8	-0.3	-1.6	22.8*	2.1
CCCCCCOc1ccc(C(C)=NNC2=NCCN2)cc1	x	x	x	x	4.8	x
Cc1noc(NS(=O)(=O)c2ccc(NC(=O)CC34CC5CC(CC(Br)(C5)C3)C4)cc2)c1C	7.5	19.7*	1.8	8.4	-0.3	6.8
CCNC(=O)N1C(CC(=O)OCC)C(=O)NC2CCCCC21 (configuration not stated)	-6.6	3.1	-2.1	-6.8	3.2	0.3
CC(=O)Oc1cc(O)c2c(=O)c(OC(C)=O)c(-c3ccc(OC(C)=O)c(OC(C)=O)c3)oc2c1	-1.2	-15.2	5.5	60.3*	5.9	-8.9
CC(=NNS(=O)(=O)c1ccc(C)cc1C)c1ccc2c(c1)OCO2	x	x	x	x	-0.2	x
CC(C)=CC(=O)Nc1nnc(C)s1	-10.2	-1.2	-2.1	-6.2	28.1*	-2.8
CCn1cc(C(=O)NCCc2ccccc2)c(=O)c2cc(S(=O)(=O)N3CCCC3)ccc21	12.7	17.2*	3.8	0.9	3.9	-2.3
O=C(CCl)Nc1cccc(S(=O)(=O)N2CCCCCC2)c1	10.5	78.0*	1.7	90.6*	6.0	3.1
Cc1ccc2c(c1)-c1c(cnn1CC(=O)N(Cc1ccco1)C1CCCCC1)CO2	20.6	29.0*	2.3	7.6	1.6	-2.4
CN(C)C(CNC(=O)C1CCCN(C(=O)c2ccc(Cl)cc2)C1)c1ccco1 (configuration not stated)	3.1	18.5*	0.1	3.9	1.1	-2.9
COc1cc(-c2c(C#N)c(N)nc3[nH]c(=S)[nH]c(=O)c23)ccc1O	1.1	6.2	0.8	-1.7	22.6*	-1.1
CC(C)CC(C(=O)Nn1cnnc1)N1C(=O)c2ccccc2C1=O (configuration not stated)	4.3	23.2*	1.8	5.8	3.6	1.1
Oc1ccc(C=NNc2ccnc3cc(Cl)ccc23)cc1O	x	x	x	x	-14.4	x
COCCOC(=O)C1=C(C)N=c2sc(=Cc3cccs3)c(=O)n2C1c1cccs1 (configuration not stated)	x	x	x	x	0.4	x
O=[N+]([O-])c1cccc(S(=O)(=O)NN=Cc2ccc(O)cc2)c1	x	x	x	x	2.6	x
COc1ccc(C=N/N=C2/NC(=O)C(c3ccccc3)(c3ccccc3)S2)cc1	x	x	x	x	9.3	x
COC(=O)c1c(NC(=O)C(=O)NCCCN2CCOCC2)sc2c1CCC2	2.9	23.3*	2.7	5.7	5.4	-2.6
O=C(CCC1N=C2c3ccccc3N=C(SCc3ccc(Cl)cc3)N2C1=O)NCc1ccco1 (configuration not stated)	40.8*	3.4	0.8	1.1	-16.0	5.0
CC(/C=C1\SC(=S)N(CCC(=O)Nc2cccc(C(=O)O)c2)C1=O)=C\c1ccccc1	29.9	6.4	0.1	-26.9	21.6*	-9.6
SMILES	Apaf-1 inh	Fh CTSL1 inh	PP5 primary	GSTO1 inh	UCH37 inh	PAD4 inh
CCC(C)C(NC(=O)c1ccccc1NC(=O)c1ccc(OC)cc1)C(=O)NCc1ccco1 (configuration not stated)	-5.7	45.4*	3.3	-1.0	-18.7	1.1
COc1ccc(NC(=O)CSc2ccc3c4c(cccc24)C(=O)c2ccccc2-3)cc1	8.7	-3.5	0.4	3.0	3.2	4.0
CC(/C=C/C=C/c1ccccc1)=NNC(=O)c1cccnc1	x	x	x	x	24.3*	x
Cc1ccc(C=NNC(=O)C(c2ccncc2)N2CCOCC2)cc1 (configuration not stated)	x	x	x	x	0.9	x
COc1ccc(Br)cc1C=NNC(=O)CNC(=O)/C=C/c1ccccc1	x	x	x	x	4.5	x
COc1ccc(NN=C(C#N)C(=O)NCCc2ccc(OC)c(OC)c2)cc1	x	x	x	x	4.6	x
CCc1ccc(N=CC2=C(O)CC(c3ccco3)CC2=O)cc1 (configuration not stated)	8.2	17.0*	-8.0	-4.2	4.5	3.2
COc1cc2c3nnc(-c4ccccc4)c-3cn(Cc3ccc(F)cc3)c2cc1OC	13.2	0.5	5.1	-20.4	-99.2	-8.2
CC(=O)Nc1ccc(S(=O)(=O)N2CCN(c3ccc(C)c(Cl)c3)CC2)cc1	9.0	19.8*	3.7	4.0	1.3	1.1
N#CC1=C(N)C(C#N)(C#N)C2(C(=O)Nc3ccccc32)C2CCCC=C12 (configuration not stated)	-19.5	20.1*	1.9	17.7	3.4	-7.7
Cc1ccc(N(CCC(=O)O)S(=O)(=O)c2ccc(C)cc2)cc1	7.0	0.1	-0.3	3.6	1.9	3.0
CCN(CC)C(=O)[C@H]1CC(CC(=O)NCc2cccc(C(F)(F)F)c2)C(=O)N2CCc3c([nH]c4ccccc34)[C@]12C (some centres not stated)	25.7	x	x	x	4.1	3.8
CC1=C(C#N)C(=O)NC(=O)/C1=C\c1ccc(-c2cc(C)c(C)cc2[N+](=O)[O-])o1	x	x	x	x	20.4*	x
C/C(=N\NC(N)=S)C1(C)CC2(CC(C)(C)OC2=O)C(=O)O1 (configuration not stated)	2.0	18.7*	3.3	4.2	x	0.5
CCOc1ccc(C(=O)NN=Cc2cccc3cccnc23)cc1	x	x	x	x	4.5	x
O=C(N/C(=C/c1ccc([N+](=O)[O-])cc1)C(=O)N1CCCC1)c1ccccc1	-1.4	1.1	3.4	-7.7	7.9	3.8
Cc1cc(/C=C2/C(=O)N(C)C(=S)N2C)c(C)n1C1CC1	1.8	1.9	0.8	1.0	8.1	-1.9
O=C(NC1CCCCCC1)c1ccc(Br)o1	7.3	1.4	1.2	-2.9	0.0	-2.8
Cc1ccc(C)n1-c1ccc(C(=O)NN)s1	3.0	20.8*	0.7	13.0	5.2	-4.7
NC(=O)C(Cc1ccccc1)N1C(=O)c2ccccc2C1=O (configuration not stated)	1.4	18.8*	3.1	2.4	0.9	-13.1
CC(C)C(C(=O)Nc1ccccc1)N1C(=O)c2ccccc2C1=O (configuration not stated)	-1.2	6.4	5.0	7.1	8.9	-5.8
O=C(C1=C[C@@H](c2ccc(Br)cc2)C[C@@H](OCCCCO)O1)N1CCN(Cc2ccc3c(c2)OCO3)CC1	30.1	2.8	5.5	3.5	29.9*	0.1
CC1=NNC(=O)C1CCC(=O)NN=Cc1ccco1 (configuration not stated)	x	x	x	x	3.8	x
Cc1n[nH]c(=S)n1N=Cc1ccc(-c2ccc(Cl)cc2)o1	x	x	x	x	1.6	x
